Laboratory results published in ChEMBL document CHEMBL5096187, “Efficient Synthesis and Bioevaluation of Novel Dual Tubulin/Histone Deacetylase 3 Inhibitors as Potential Anticancer Agents” (J Med Chem, 2021).

Key:
[1] = tested on: HCT-116; test: Antiproliferative activity against human HCT-116 cells assessed as inhibition of cell viability measured for 48 hrs by microplate reader based MTT assay; type: functional; conditions: HCT-116, 48 h
How it was run: (§1)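 Cells grown in RPMI-1640 with 10% FBS and seeded at 5000 cells/well. After overnight attachment, compound was added in medium with 0.1% DMSO for 48 h at 37 °C. Read-out was MTT for HCT-116, B16-F10 and A549, and CCK-8 for Jurkat (0.5 mg/mL, 4 h), with absorbance at 570 nm. IC50 from nonlinear regression; at least three independent experiments.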

[2] = tested on: B16-F10; test: Antiproliferative activity against mouse B16-F10 cells assessed as inhibition of cell viability measured for 48 hrs by microplate reader based MTT assay; type: functional; conditions: B16-F10, 48 h; how it was run: as §1
[3] = tested on: Jurkat; test: Antiproliferative activity against human Jurkat cells assessed as inhibition of cell viability measured for 48 hrs by microplate reader based CCK-8 assay; type: functional
[4] = tested on: A549; test: Antiproliferative activity against human A549 cells assessed as inhibition of cell viability measured for 48 hrs by microplate reader based CCK-8 assay; type: functional; conditions: A549, 48 h
[5] = target: Histone deacetylase 1 (Homo sapiens, UniProt Q13547); test: Inhibition of full length recombinant human HDAC1 (1 to 482 residues) expressed in Baculovirus system using Ac-Leu-Gly-Lys (Ac)-AMC as substrate pretreated for 5 mins followed by substrate addition and measured after 30 mins
[6] = target: Histone deacetylase 3 (Homo sapiens, UniProt O15379); test: Inhibition of recombinant HDAC3 (unknown origin) using Ac-Leu-Gly-Lys (Ac)-AMC as substrate pretreated for 5 mins followed by substrate addition and measured after 30 mins
[7] = target: T1, Protein deacetylase HDAC6 (Homo sapiens, UniProt Q9UBN7); test: Inhibition of full length N-terminal GST-tagged human recombinant HDAC6 (1 to 1215 residues) expressed in Baculovirus infected Sf9 cells using Ac-Leu-Gly-Lys (Ac)-AMC as substrate pretreated for 5 mins followed by substrate addition and measured after 30 mins
T1 sequence (Q9UBN7 whole entry): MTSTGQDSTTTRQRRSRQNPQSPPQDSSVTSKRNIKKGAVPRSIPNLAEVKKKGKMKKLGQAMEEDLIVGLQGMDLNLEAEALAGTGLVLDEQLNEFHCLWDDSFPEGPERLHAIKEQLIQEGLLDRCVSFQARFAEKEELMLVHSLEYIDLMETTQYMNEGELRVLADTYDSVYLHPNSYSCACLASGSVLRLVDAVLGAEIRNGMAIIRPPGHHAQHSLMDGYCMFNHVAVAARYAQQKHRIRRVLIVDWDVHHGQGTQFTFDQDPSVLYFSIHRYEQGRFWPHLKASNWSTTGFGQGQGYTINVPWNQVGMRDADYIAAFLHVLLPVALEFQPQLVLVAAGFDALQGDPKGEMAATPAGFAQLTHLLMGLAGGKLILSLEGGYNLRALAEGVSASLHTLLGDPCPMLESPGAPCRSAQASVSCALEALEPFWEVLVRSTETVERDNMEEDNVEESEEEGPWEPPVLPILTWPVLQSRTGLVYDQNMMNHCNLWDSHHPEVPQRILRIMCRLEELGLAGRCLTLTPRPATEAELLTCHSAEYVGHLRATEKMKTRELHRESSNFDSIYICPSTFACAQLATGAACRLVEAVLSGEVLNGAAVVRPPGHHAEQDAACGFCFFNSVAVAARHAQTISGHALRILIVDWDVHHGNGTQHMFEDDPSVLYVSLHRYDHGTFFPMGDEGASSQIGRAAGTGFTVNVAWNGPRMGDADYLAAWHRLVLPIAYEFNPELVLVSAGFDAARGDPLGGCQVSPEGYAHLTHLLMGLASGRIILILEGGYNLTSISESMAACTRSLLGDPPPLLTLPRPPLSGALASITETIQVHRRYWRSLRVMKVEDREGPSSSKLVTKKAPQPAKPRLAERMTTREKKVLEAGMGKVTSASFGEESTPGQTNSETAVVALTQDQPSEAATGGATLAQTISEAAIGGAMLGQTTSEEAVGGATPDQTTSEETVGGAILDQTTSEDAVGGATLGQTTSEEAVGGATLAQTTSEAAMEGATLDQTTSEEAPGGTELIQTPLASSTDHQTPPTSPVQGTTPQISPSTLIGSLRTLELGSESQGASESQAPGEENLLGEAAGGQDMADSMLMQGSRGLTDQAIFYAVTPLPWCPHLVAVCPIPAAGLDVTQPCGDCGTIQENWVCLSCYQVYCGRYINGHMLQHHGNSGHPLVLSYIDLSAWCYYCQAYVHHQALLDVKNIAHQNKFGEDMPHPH
How it was run: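 HDAC6 at 15 ng/well in Tris buffer pH 8.0 with MgCl2, BSA, NaCl and KCl. Ten 3-fold dilutions preincubated 5 min at room temperature, then 10 μM Ac-Leu-Gly-Lys(Ac)-AMC for 30 min at 37 °C. IC50 by normalized dose–response nonlinear fit; performed at least three times.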

[8] = target: T2, Histone deacetylase 8 (Homo sapiens, UniProt Q9BY41); test: Inhibition of full length C-terminal his-tagged human recombinant HDAC8 ([…]) expressed in baculovirus in Sf9 insect cells using Ac-Leu-Gly-Lys (Tfa)-AMC as substrate pretreated for 5 mins followed by substrate addition and measured after 30 mins
T2 sequence (Q9BY41 whole entry): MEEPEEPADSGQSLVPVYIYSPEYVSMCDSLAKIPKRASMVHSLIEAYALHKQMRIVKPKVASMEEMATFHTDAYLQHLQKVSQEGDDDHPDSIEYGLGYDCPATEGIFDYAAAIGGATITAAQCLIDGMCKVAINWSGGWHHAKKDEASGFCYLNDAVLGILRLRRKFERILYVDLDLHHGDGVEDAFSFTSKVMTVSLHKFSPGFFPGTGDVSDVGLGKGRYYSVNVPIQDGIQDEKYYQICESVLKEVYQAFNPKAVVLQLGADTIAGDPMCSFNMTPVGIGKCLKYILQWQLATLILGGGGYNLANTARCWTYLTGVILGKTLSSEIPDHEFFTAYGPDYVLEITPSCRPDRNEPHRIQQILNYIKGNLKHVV

[9] = target: Tubulin (Sus scrofa) (UniProt P02554+P02550); test: Inhibition of pig brain tubulin polymerization at 10 uM measured after 20 mins by spectrometric method relative to control
How it was run: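 Pig brain tubulin was purified by three assembly/disassembly cycles and then phosphocellulose chromatography. Compound at 10 μM in PEM buffer with 1 mM GTP and 5% glycerol at 37 °C. Polymerization followed at 340 nm; inhibition taken at 20 min versus vehicle control.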

[10] = target: T3, Protein deacetylase HDAC6 (Homo sapiens) (UniProt Q9UBN7); test: Inhibition of recombinant HDAC6 (unknown origin) at 1 uM relative to control
T3 sequence (whole entry): T1 sequence (Q9UBN7 whole entry)
How it was run: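 Single-point test at 1 μM against recombinant HDAC6 (15 ng/well) in 25 mM Tris pH 8.0, 1 mM MgCl₂, 0.1 mg/mL BSA, 137 mM NaCl, 2.7 mM KCl. Compound preincubated 5 min at room temperature, then Ac-Leu-Gly-Lys(Ac)-AMC 10 μM, 30 min at 37 °C. Trypsin/TSA developer 30 min. Fluorescence read at ex 350−360/em 450−460 nm.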

[11] = Antiproliferative activity against human YCC-11 cells assessed as inhibition of cell viability; type: functional, cell-based
[12] = Antiproliferative activity against human YCC3/7 cells assessed as inhibition of cell viability; type: functional, cell-based

Histone deacetylase 1, sequence (Q13547 whole entry, the tested form may be a part): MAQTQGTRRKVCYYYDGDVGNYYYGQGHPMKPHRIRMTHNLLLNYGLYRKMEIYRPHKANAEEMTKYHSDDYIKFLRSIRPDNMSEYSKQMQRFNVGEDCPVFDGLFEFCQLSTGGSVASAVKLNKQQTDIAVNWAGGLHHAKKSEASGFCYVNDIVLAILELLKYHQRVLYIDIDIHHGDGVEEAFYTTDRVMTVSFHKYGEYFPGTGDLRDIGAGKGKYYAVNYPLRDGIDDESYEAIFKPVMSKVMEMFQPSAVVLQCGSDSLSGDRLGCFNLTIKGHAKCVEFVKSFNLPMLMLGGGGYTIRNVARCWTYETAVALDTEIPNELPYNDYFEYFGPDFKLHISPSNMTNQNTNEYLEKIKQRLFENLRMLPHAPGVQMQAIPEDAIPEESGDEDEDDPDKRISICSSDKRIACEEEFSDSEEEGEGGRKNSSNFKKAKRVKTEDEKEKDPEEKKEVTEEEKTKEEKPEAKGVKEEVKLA
Histone deacetylase 3, sequence (O15379 whole entry, the tested form may be a part): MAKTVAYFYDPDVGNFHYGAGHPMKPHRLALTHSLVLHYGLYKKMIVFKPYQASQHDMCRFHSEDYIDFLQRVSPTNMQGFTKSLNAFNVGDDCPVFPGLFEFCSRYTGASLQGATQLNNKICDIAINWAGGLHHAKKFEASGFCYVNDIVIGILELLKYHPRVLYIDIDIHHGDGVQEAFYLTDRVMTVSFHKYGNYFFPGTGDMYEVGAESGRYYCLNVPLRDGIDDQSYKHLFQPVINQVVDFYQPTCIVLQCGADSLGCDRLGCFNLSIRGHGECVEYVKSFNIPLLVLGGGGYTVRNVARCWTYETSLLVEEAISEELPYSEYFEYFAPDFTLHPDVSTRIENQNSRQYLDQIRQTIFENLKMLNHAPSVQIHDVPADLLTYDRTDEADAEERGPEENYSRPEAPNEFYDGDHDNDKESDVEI
Tubulin (Sus scrofa), sequence (P02550 whole entry, looked up): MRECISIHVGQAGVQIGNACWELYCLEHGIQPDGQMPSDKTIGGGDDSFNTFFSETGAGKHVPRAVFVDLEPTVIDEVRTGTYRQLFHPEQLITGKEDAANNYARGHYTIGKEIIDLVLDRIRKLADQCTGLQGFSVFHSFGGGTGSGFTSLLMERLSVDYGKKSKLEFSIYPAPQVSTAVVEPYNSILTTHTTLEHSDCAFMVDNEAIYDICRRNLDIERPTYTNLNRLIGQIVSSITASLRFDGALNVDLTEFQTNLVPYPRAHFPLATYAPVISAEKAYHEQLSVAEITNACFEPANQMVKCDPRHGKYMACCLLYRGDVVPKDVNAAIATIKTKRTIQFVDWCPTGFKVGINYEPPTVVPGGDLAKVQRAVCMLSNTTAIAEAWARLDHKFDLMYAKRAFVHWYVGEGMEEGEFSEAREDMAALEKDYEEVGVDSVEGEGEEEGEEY
Tubulin (Sus scrofa), sequence (P02554 whole entry, looked up): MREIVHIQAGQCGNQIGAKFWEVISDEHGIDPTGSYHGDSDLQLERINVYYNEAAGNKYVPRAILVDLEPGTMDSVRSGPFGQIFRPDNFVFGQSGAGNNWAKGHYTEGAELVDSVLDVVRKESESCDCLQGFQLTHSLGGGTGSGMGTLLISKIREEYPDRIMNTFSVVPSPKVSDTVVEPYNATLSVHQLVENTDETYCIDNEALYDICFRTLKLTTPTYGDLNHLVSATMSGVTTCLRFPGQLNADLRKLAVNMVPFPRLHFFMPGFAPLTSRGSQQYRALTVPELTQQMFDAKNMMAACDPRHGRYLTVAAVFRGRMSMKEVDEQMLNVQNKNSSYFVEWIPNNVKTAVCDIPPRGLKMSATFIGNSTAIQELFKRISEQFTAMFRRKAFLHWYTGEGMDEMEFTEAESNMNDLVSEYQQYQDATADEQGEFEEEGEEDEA

| SMILES | IC50 [1] [nM] | IC50 [2] [nM] | IC50 [3] [nM] | IC50 [4] [µM] | IC50 [5] [µM] | IC50 [6] [nM] | IC50 [7] [µM] | IC50 [8] [µM] | inhibition [9] [%] | inhibition [10] [%] | IC50 [11] [µM] | IC50 [12] [µM] |
| --- | --- | --- | --- | --- | --- | --- | --- | --- | --- | --- | --- | --- |
| COc1cc(C(=O)c2csc(-c3ccc(NC(=O)CC(=O)Nc4ccccc4N)cc3)n2)cc(OC)c1OC | 1010 | > 10000 | 60 | > 10 | 4.07 | 360 | 21.1 | 12 | 65 | – | – | – |
| COc1cc(C(=O)c2csc(-c3ccc(NC(=O)CCC(=O)NO)cc3)n2)cc(OC)c1OC | 2510 | 920 | 420 | 5.83 | 7.36 | 12300 | 1.86 | 5.14 | – | > 50 | – | – |
| COc1cc(C(=O)c2csc(-c3ccc(NC(=O)/C=C/C(=O)NO)cc3)n2)cc(OC)c1OC | 2820 | 1480 | 500 | > 10 | 17.5 | 13000 | 1.05 | 3.9 | – | > 50 | – | – |
| COc1cc(C(=O)c2csc(-c3ccc(NC(=O)CCCCC(=O)Nc4ccccc4N)cc3)n2)cc(OC)c1OC | 440 | 830 | 20 | 1.54 | 8.12 | 180 | 36.4 | 8.74 | 28 | – | – | – |
| COc1cc(C(=O)c2csc(-c3ccc(NC(=O)CCCCC(=O)NO)cc3)n2)cc(OC)c1OC | 770 | > 10000 | 60 | > 10 | 16.6 | 13100 | 2.55 | 3.28 | – | > 50 | – | – |
| COc1cc(C(=O)c2csc(-c3ccc(OCCCCCCC(=O)Nc4ccccc4N)cc3)n2)cc(OC)c1OC | 1910 | 1890 | 700 | 2.44 | 7.49 | 470 | 27.1 | 7.49 | 18 | – | – | – |
| COc1cc(C(=O)c2csc(-c3ccc(NC(=O)CCCCCCC(=O)Nc4ccccc4N)cc3)n2)cc(OC)c1OC | 360 | 910 | 30 | 2.1 | 9.88 | 1730 | 29.2 | 10.2 | – | – | 3.68 | 5.31 |
| COc1cc(C(=O)c2csc(-c3ccc(NCC(=O)Nc4ccccc4N)cc3)n2)cc(OC)c1OC | 1640 | 2350 | 60 | 2.2 | 9.8 | 1760 | 27.1 | 9.11 | – | – | – | – |
| COc1cc(C(=O)c2csc(-c3ccc(OCc4ccc(/C=C/C(=O)NO)cc4)cc3)n2)cc(OC)c1OC | 2780 | 2210 | 480 | > 10 | 6.86 | 8860 | 2.07 | 7.1 | – | > 50 | – | – |
| COc1cc(C(=O)c2csc(-c3ccc(NC(=O)CCCC(=O)NO)cc3)n2)cc(OC)c1OC | 150 | 750 | 40 | > 10 | 10.1 | 13600 | 1.73 | 6.32 | – | > 50 | – | – |
| COc1cc(C(=O)c2csc(-c3ccc(NC(=O)CCCCCC(=O)NO)cc3)n2)cc(OC)c1OC | 1900 | > 10000 | 150 | > 10 | 19.1 | 12200 | 1.94 | 4.17 | – | > 50 | – | – |
| COc1cc(C(=O)c2csc(-c3ccc(NCCC(=O)Nc4ccccc4N)cc3)n2)cc(OC)c1OC | 600 | 670 | 30 | > 10 | 10.7 | 380 | 23.8 | 8.28 | 19 | – | – | – |
| COc1cc(C(=O)c2csc(-c3ccc(C#CCCC(=O)Nc4ccccc4N)cc3)n2)cc(OC)c1OC | 2110 | > 10000 | 260 | > 10 | 9.77 | 1980 | 20.2 | 6.55 | – | – | – | – |
| COc1cc(C(=O)c2csc(-c3ccc(NC(=O)CCCCCC(=O)Nc4ccccc4N)cc3)n2)cc(OC)c1OC | 670 | > 10000 | 20 | 2.36 | 8.53 | 390 | 27.3 | 8.5 | 24 | – | – | – |
| COc1cc(C(=O)c2csc(-c3ccc(/C=C/C(=O)Nc4ccccc4N)cc3)n2)cc(OC)c1OC | 790 | 810 | 10 | > 10 | 11 | 170 | 22.5 | 3.11 | 30 | – | – | – |
| COc1cc(C(=O)c2csc(-c3ccc(OCc4ccc(C(=O)NO)cc4)cc3)n2)cc(OC)c1OC | 2550 | 2770 | 380 | 10 | 7.19 | 12600 | 1.98 | 7.98 | – | > 50 | – | – |
| COc1cc(C(=O)c2csc(-c3ccc(NC(=O)c4ccc(C(=O)Nc5ccccc5N)cc4)cc3)n2)cc(OC)c1OC | 1420 | 4320 | 520 | 6.58 | 10.5 | 3460 | 36.3 | 2.08 | – | – | – | – |
